HKDC1 inhibitor: HKDC1 (human) hexokinase inhibition; Q2TB90; 0.16% of 340,000 active; inhibition, % at 20 µM; recombinant HKDC1, G6PDH/diaphorase resazurin coupled fluorescence;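 active = inhibition above about 35% when tested at 20 µM, limit read from the data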;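 note: plate controls were DMSO wells with enzyme for no effect and DMSO wells lacking enzyme for full effect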
Target sequence (Q2TB90 whole entry, looked up): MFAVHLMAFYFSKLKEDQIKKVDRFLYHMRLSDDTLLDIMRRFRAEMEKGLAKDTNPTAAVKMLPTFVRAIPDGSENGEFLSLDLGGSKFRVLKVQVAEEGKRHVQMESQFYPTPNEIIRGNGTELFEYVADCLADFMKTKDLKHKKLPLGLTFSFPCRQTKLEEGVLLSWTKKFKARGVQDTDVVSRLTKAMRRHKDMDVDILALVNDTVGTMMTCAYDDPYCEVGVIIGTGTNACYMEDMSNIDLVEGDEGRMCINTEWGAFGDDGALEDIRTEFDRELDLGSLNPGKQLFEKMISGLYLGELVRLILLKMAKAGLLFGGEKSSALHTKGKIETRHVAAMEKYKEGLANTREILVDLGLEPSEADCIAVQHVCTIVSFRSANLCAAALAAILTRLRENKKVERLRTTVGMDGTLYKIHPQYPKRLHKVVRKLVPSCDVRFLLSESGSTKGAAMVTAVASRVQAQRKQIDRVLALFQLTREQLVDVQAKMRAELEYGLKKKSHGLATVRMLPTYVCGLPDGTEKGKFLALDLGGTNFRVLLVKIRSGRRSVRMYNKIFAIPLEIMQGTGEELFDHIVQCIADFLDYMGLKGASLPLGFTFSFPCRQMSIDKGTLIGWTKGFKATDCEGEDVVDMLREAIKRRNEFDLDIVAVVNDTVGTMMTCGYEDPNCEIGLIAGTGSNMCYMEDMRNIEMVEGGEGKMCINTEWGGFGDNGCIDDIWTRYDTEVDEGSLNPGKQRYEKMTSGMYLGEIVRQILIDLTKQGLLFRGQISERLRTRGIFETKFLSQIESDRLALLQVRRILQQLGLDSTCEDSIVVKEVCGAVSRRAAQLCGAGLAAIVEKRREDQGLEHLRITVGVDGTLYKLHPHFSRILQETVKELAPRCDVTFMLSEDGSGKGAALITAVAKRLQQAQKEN
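Test system: recombinant HKDC1 (HK5) hexokinase enzyme, produced in-house / Doses: 20 µM test compound, 1% DMSO / Timing: 90 min, room temperature / Detection: G6PDH/diaphorase-coupled fluorescence, 1 mM NADP, 100 µM resazurin, 525/613 nm / Control set: DMSO wells with and without enzyme mix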
G6PDH counter: L. mesenteroides G6PDH inhibition counter-screen; Purified L. mesenteroides G6PDH, diaphorase/resazurin coupled fluorescence, 45 min; 0.12% of 200,000 active; inhibition, % at 5 µM; AID 1020; in the data active = inhibition above about 50%
Diaphorase inh: diaphorase inhibition or chemical oxidation counter-screen; 0.69% of 190,000 active; inhibition, % at 20 µM; diaphorase resazurin-to-resorufin fluorescence, NADH, 16 min; bacterial (C. kluyveri) enzyme, not human;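 active = primary screen inhibition at 20 µM above a set limit, cut at about 50% in these data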;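 note: plate controls were DMSO with full reaction for no effect and wells lacking NADH for full effect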
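Assay system – diaphorase enzyme from Clostridium kluyveri · Amount – diaphorase 0.14 U/mL (working solution) · Times – reaction incubation of 16 min at room temperature · Controls – No-NADH positive control and DMSO neutral control · Signal – resorufin fluorescence 544/590 nm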
TbHK1 inh: T. brucei hexokinase 1 inhibition; recombinant TbHK1, G6PDH-coupled NADH A340; inhibition, % at 10 µM; 0.11% of 220,000 active; AID 1430;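 active = inhibition of 50% or more in the single-dose primary screen; inactive = inhibition below 50%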
PfGluPho inh: PfG6PD (Plasmodium falciparum) enzyme inhibition | PfGluPho enzyme, NADPH resazurin-diaphorase fluorescence | 0.78% of 350,000 active | inhibition, % at 20 µM;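 active = inhibition reaching at least a set limit at 20 µM in the primary screen, cut at about 59% in these data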;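 note: 0% = DMSO wells with substrate and 100% = DMSO wells lacking glucose-6-phosphate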
PfG6PD confirm: PfG6PD inhibition, single-dose confirmed; shares compounds with PfGluPho inh; AID 504753; inhibition, % at 20 µM; recombinant PfGluPho, NADPH-diaphorase-resazurin fluorescence; 34% of 2,400 active;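 active = inhibition of at least 50% at 20 µM in any single replicate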;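 note: 0% = DMSO with substrate and 100% = DMSO lacking glucose-6-phosphate substrate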
Diaph ctr 10uM: diaphorase inhibition or oxidation at 10 uM NADPH; 39% of 820 active; inhibition, % at 20 µM; shares compounds with PfGluPho inh; diaphorase-coupled resazurin reduction, fluorescence, NADPH 10 uM;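 active = average inhibition reaching 50% or more with the compound at 20 µM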;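 note: resorufin red fluorescence formed as diaphorase reduces resazurin using NADPH; 0% = DMSO with enzyme and 100% = DMSO without enzyme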
Diaph ctr 30uM: inhibits diaphorase or oxidizes, flagging false PfG6PD hits; shares compounds with PfGluPho inh; Diaphorase/resazurin coupled assay, resorufin fluorescence, 30 uM NADPH; inhibition, % at 20 µM; 29% of 820 active; AID 504863;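 active = inhibition averaging 50% or more, tested at 20 µM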;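 note: 0% = DMSO with enzyme and 100% = DMSO wells lacking diaphorase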
* marks the source's active call; other numbers are inactive results; · = no result given. Rows were chosen to be rich in hits. Some 1.3% of all compounds tested hit in one or more screens of this group.

SMILES	HKDC1 inhibitor	G6PDH counter	Diaphorase inh	TbHK1 inh	PfGluPho inh	PfG6PD confirm	others
CCn1c(C)nc2cc(C(=O)N/N=C/c3ccc(O)c(O)c3O)ccc21	15	23	75*	6	85*	90*	Diaph ctr 10uM=86*;Diaph ctr 30uM=89*
[O-]/[N+](=C/c1cccnc1)c1ccc(Br)cc1	2	4	14	16	105*	78*	Diaph ctr 10uM=68*;Diaph ctr 30uM=33
COc1cc(C)ccc1Oc1ccc([N+](=O)[O-])cc1	9	·	·	·	63*	16
Cc1ccc(NC(=O)C2C(=O)N(CCO)C3(C)CC2c2ccccc2O3)cc1 (centres undefined)	2	6	2	-4	65*	33
Nc1nc(=S)c2[nH]c(=S)[nH]c2[nH]1	-2	·	·	·	67*	21
CCn1cc(/C=N/NC(=O)c2ccc(C#N)cc2F)c2ccccc21	-2	4	8	-42	107*	89*	Diaph ctr 10uM=81*;Diaph ctr 30uM=64*
COc1ccc(NS(=O)(=O)c2ccc(N3CCCC3)c(NC(=S)Nc3ccc(SC(F)F)cc3)c2)cc1	-16	-14	6	21	69*	37
CCN1CCCC1CNC(=O)c1ccc2c(c1)NC(=O)/C(=C\c1ccccc1Cl)S2 (centres undefined)	·	·	·	·	118*	105*	Diaph ctr 10uM=-13;Diaph ctr 30uM=-12
O=C1S/C(=C\c2ccc(N3CCOCC3)o2)C(=O)N1Cc1c(F)cccc1Cl	-1	11	28	20	75*	17
CCOC(=O)CCSCC(=O)N1N=C(c2cccs2)CC1c1ccc(C)cc1 (centres undefined)	-4	-7	24	0	-4	·
CCc1ccc(NC(=O)C(=O)N/N=C(\C)CC(=O)Nc2ccccn2)cc1	-11	-9	12	-3	-8	·
Cc1ccn2c(CC(C)(C)C)c(-c3ccc(F)cc3)nc2c1	·	·	·	·	29	·
O=C1Nc2cc(C(=O)NCCCN3CCCC3)ccc2S/C1=C/c1cccc(Cl)c1	·	·	·	·	61*	79*	Diaph ctr 10uM=-23;Diaph ctr 30uM=-25
CCOC(=O)N1CCN(c2ccc(S(=O)(=O)N3CCOCC3)cn2)CC1	-4	·	·	·	-4	·
O=C(CN1CCC(O)(c2ccc3c(c2)OCO3)CC1)OC1CCCCC1	-4	-16	16	-3	6	·
COc1cccc(Nc2nnc(SCC(=O)Nc3sccc3C(N)=O)s2)c1	3	8	31	-2	20	·
CCn1c(SCC(=O)Nc2ccc3c(c2)OCO3)nnc1-c1cnccn1	-2	1	6	-6	83*	46
CC(C)Cn1c([N+](=O)[O-])nc2c1c(=O)[nH]c(=O)n2C	15	·	·	-24	71*	55*	Diaph ctr 10uM=36;Diaph ctr 30uM=37
COc1cc(-c2cc(OC)c(O)c(OC)c2)cc(OC)c1O	4	·	·	·	100*	72*	Diaph ctr 10uM=7;Diaph ctr 30uM=1
CCOC(=O)CSc1ccc(-c2nc3ccccc3[nH]2)cn1	1	-6	11	-8	4	·
COCCn1c2nc(=O)n(-c3ccccc3)c(=O)c-2nc2ccccc21	·	·	·	·	59*	38
COc1ccc(C(=O)CSc2n[nH]c(-c3ccco3)n2)cc1	5	2	20	2	-20	·
CC(=O)N1CCN(CC(=O)Nc2ccccc2Sc2ccc(Cl)cc2)CC1	14	15	-6	-1	11	·
COc1ccc(Br)c(OC)c1C(=O)NC(=O)Nc1nc(C)cc(C)n1	-3	·	·	-10	106*	74*	Diaph ctr 10uM=68*;Diaph ctr 30uM=65*
c1cncc(-c2nnc(-c3cccnc3)nn2)c1	12	32	3	20	77*	31
SMILES	HKDC1 inhibitor	G6PDH counter	Diaphorase inh	TbHK1 inh	PfGluPho inh	PfG6PD confirm	others
Nc1ccc(Cc2ccc(N)c(O)c2)cc1O	3	27	14	4	72*	46
Cc1onc(-c2ccccc2)c1C(=O)NCc1ccco1	-8	-8	15	1	-5	·
CCN1C(=O)CSC1=Nc1ccc(C(=O)O)cc1	0	·	·	·	-17	·
Cc1ccc(S(=O)(=O)NN=Cc2c(O)ccc3ccccc23)cc1	·	·	·	·	-17	·
Cn1ncc(Cl)c1C(=O)N/N=C/c1cccc(OC2CSC2)c1	4	0	3	-6	109*	85*	Diaph ctr 10uM=76*;Diaph ctr 30uM=64*
CN(C)c1cccc(C(=O)Nc2cccc(F)c2)c1	-3	-5	1	2	68*	18
O=[N+]([O-])c1c(Nc2ccc(O)cc2)cc(Cl)c2nonc12	17	·	·	·	60*	23
NS(=O)(=O)c1ccc(NCc2c(F)cccc2Cl)cc1	7	10	17	1	16	·
CCc1c(C)sc(NC(=O)Cn2nc(C)c([N+](=O)[O-])c2C)c1C(N)=O	-4	7	5	-5	69*	29
CC(=O)c1sc2nc(C)cc(C)c2c1N	9	-12	23	-3	25	·
CC(=O)CC1(O)C(=O)Nc2ccccc21 (centres undefined)	-9	·	·	-3	-6	·
COc1cccc(N/C(SCc2cccc([N+](=O)[O-])c2)=C(/C#N)C(N)=O)c1	-3	-4	24	-18	35	·
Cc1cccc(C2(c3cccc(C)c3)CC2C(=O)Nc2ccc([N+](=O)[O-])cc2O)c1 (centres undefined)	-5	19	30	24	113*	60*	Diaph ctr 10uM=55*;Diaph ctr 30uM=38
Cc1c(Cl)cccc1N=C1NC(=O)CS1	·	·	·	·	66*	43
O=C1CSC(c2ccccc2)N1Cc1ccccn1 (centres undefined)	-4	·	·	·	0	·
Cc1ccc(Cc2c(-c3ccc(Cl)cc3)nc3ccc(Br)cn23)cc1	·	·	·	·	67*	-13
CN(CC(=O)Nc1ccccc1Br)C(=O)c1ccccc1OCc1ccc(Cl)cc1	-1	·	·	·	59*	30
COCc1cc(C)nc(NC2CCCCC2)c1C#N	1	1	-13	-5	-8	·
Cc1cc(C)cc(Nc2cc(=O)n(C3CCCCC3)c(=O)[nH]2)c1	5	2	17	-4	-4	·
COc1ccc(-c2nc3ccc([N+](=O)[O-])cc3[nH]2)cc1	-4	15	12	-18	110*	46
O=C(Cn1sc2ccccc2c1=O)Nc1ccc(Cl)cc1	·	·	·	·	125*	96*	Diaph ctr 10uM=-30;Diaph ctr 30uM=2
N#Cc1ccc2c(=O)n(-c3ccccc3)sc2c1	·	·	·	·	123*	108*	Diaph ctr 10uM=5;Diaph ctr 30uM=-6
CC1(C)CC(=S)Nc2ccccc2S1	-4	7	18	-3	35	·
Cc1cc(C(F)F)n2ncc(C(=O)NCCc3ccccc3Cl)c2n1	31	-1	26	-9	27	·
